Bioassay records: PubChem, several laboratories
KCNQ1 pot: human KCNQ1 channel potentiation or activation | CHO-K1 KCNQ1, thallium flux FluxOR fluorescence; stronger effect = higher value | P51787 | B-score at 10 µM | 0.35% of 310,000 active;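 active means fluorescence ratio B-score, a plate-corrected score, at least three library SD, with initial intensity B-score within 5 SD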
Target sequence (P51787 whole entry, looked up): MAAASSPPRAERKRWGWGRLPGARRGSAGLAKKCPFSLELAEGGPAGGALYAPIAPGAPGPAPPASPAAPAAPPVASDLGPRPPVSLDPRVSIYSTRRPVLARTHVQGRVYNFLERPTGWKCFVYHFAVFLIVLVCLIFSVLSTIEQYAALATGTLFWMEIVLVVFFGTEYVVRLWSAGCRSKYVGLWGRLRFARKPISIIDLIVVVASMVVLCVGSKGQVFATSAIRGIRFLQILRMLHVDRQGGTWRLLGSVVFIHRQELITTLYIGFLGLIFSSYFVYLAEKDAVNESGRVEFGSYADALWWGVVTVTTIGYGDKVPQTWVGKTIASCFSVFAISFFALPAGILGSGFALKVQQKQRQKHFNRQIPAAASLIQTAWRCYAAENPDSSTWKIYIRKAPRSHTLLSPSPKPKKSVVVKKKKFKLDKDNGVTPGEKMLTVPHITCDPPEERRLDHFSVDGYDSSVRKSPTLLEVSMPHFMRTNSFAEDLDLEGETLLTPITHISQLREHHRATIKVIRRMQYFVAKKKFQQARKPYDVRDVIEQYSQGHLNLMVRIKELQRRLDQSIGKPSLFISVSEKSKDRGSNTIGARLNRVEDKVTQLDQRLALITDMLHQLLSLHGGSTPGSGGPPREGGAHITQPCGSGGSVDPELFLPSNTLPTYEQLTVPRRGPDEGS
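Material: CHO-K1 cells stably expressing KCNQ1. Medium: assay buffer for compound exposure, DMSO matched across wells. Reagent: K+/Tl+ depolarizing stimulus. Compound dosing: single-concentration screen. Times: 37 °C overnight plating, 90-min dark dye load, 20-min compound pretreatment. Technique: FluxOR Tl+ flux fluorescence.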
KCC2 mod: modulates chloride dependent transport by human KCC2. Q9H2X9. B-score of Tl+ flux slope (higher = more flux/activation; lower = inhibition) at 10 µM. KCC2 cells, thallium flux FluoZin-2 fluorescence. 2.2% of 190,000 active;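 active means thallium flux slope and its plate-corrected score both differing from the plate sample mean at a set confidence after two filtering rounds, in either direction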;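 further: slope of fluorescence scaled to starting intensity during 10 to 20 s after thallium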
AI-2 QS mod: modulates the Vibrio harveyi AI-2 quorum sensing system; activity change, % at 7.5 µM; 0.4% of 300,000 active; Vibrio harveyi JMH597 AI-2 luminescence/OD600 ratio, 9 h; stronger effect = lower value; strain lacks LuxN and CqsS sensors; 0 = neutral-control median; AID 2094; in the data active means activity change below about -75%, passing the limit was not always enough;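 further: luminescence divided by OD600 gain over 9 h not by final OD600 alone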
hERG rescue: compounds protecting human hERG from proarrhythmic drug block | 0.51% of 310,000 active | Q12809 | CHO-hERG, FluxOR thallium flux, dofetilide IC70 present | activation (rescue from dofetilide block), less the hit threshold, % at 10 µM | AID 1511;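 active means activation above the mean of controls blocked by dofetilide plus 5 SD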;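 further: thallium influx through hERG after potassium depolarization seen as dye fluorescence rise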
SUMO Mot1 rescue: SUMOylation pathway inhibition by Mot1-301 growth rescue; S. cerevisiae Mot1-301 growth rescue, ATP luminescence, 38.5C; percent above DMSO median, 100 means doubled; growth rescue, % at 18.8 µM; AID 2716; 1% of 320,000 active;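 active means every valid replicate shows activation above 250% relative to neutral control wells; inactive means the rest, any valid replicate at or below 250%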
KCNQ1 block: blocks the human KCNQ1 potassium channel | P51787 | CHO-K1 KCNQ1, FluxOR thallium flux fluorescence; stronger effect = higher value | B-score at 10 µM | 1.3% of 310,000 active | AID 2642;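 active means compounds whose thallium flux B-score, printed positive for inhibition, exceeds three library SD while starting fluorescence stays within three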;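 further: channel opened by potassium depolarization with thallium stimulus after 20 min compound exposure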
Hits are given with their value; i = inactive; nt = not tested or not shown. This is a sample that favours compounds with a hit; in the whole collection about 4.2% have one here.

SMILES	KCNQ1 pot	KCC2 mod	AI-2 QS mod	hERG rescue	SUMO Mot1 rescue	KCNQ1 block
COc1ccc(-c2[nH]ncc2/C=N\NC(=O)c2ccc(C(C)(C)C)cc2)cc1OC	i	i	i	i	i	6
CC1C(=O)N2CCCc3cc(NC(=O)C(=O)NCc4ccccn4)cc1c32 (stereo not drawn)	i	nt	i	i	i	i
C=CCN1C(=O)S/C(=C/c2ccc(Sc3nc4ccccc4[nH]3)o2)C1=O	i	i	i	i	i	6
COc1ccc(OC)c(NC(=O)Nc2cc(C(=O)O)ccc2C)c1	i	i	i	i	i	i
CCN(CC)CCN1C(=O)C(=O)/C(=C(/O)c2ccc(S(=O)(=O)N3CCOCC3)cc2)C1c1ccc(C)cc1 (stereo not drawn)	i	nt	i	i	i	i
O=C(c1cccc(F)c1F)N1CCCC1	i	i	i	i	i	i
Cc1cccc(-c2cc(C(=O)Nc3ccncc3)c3ccccc3n2)c1	i	nt	i	i	nt	i
COc1cc(-c2nc(-c3ccccc3)c(-c3cc([N+](=O)[O-])ccc3C)[nH]2)cc(OC)c1OC	i	i	i	i	i	9
Cc1ccc(C(=O)N/C(=C\c2ccc(-c3ccc(Br)cc3)o2)C(=O)NCCCN(C)C)cc1	i	i	i	i	i	8
CCO[C@@H]1OC(C(=O)NCc2ccccc2)=C[C@H](c2csc3ccccc23)[C@H]1CCCO	i	-2.9	i	i	i	i
CCn1c(NC(C)=O)nc2ccccc21	i	i	i	i	i	i
O=C(O)c1cccc(N/N=C(\N=Nc2ccccc2)c2ccccc2)c1	i	nt	i	i	i	6
CCOc1ccc(CN2CCN(c3ncnc4scc(-c5ccccc5)c34)CC2)cc1	i	nt	i	i	i	i
CNC(=S)N(CCc1c(C)[nH]c2ccc(F)cc12)Cc1cccnc1	i	nt	i	i	354	i
O=C(NC(Nc1nc2ccc([N+](=O)[O-])cc2s1)(C(F)(F)F)C(F)(F)F)c1ccccc1Cl	i	i	i	i	i	10
CCn1cc(CNCc2cn(C)nc2-c2ccc(C3CCCCC3)cc2)cn1	i	i	i	i	nt	i
CC(=O)c1ccc(NC(=O)Nc2ccc(Cl)cc2)cc1	i	i	i	i	i	i
O=C(NC(NNc1ccc([N+](=O)[O-])cc1)(C(F)(F)F)C(F)(F)F)c1ccc(F)cc1	i	i	i	i	i	6
Cc1cnc(C(=O)OC(C)C(=O)Nc2ccc(Cl)cn2)cn1 (stereo not drawn)	i	nt	i	i	i	i
CC1CN(c2ccc([N+](=O)[O-])c(NCCOc3ccc(Cl)cc3)c2)CC(C)N1 (stereo not drawn)	i	nt	i	i	i	9
O=C(NCCc1c[nH]c2ccccc12)c1cc(Cl)c2c(c1)OCO2	i	nt	i	i	i	i
CCOc1ccc(C(=O)NCCCN(CC)CC)cc1	i	i	i	i	i	i
CC(=O)c1ccc(NC(=O)Nc2ccncc2)cc1	i	i	i	4.8	i	i
CN(C(=O)CSc1nc2ccc(Cl)cc2[nH]1)C1CCS(=O)(=O)C1 (stereo not drawn)	nt	nt	nt	nt	i	nt
COc1ccccc1N(CC(=O)NCCSCc1ccc(C)cc1)S(=O)(=O)c1ccccc1	i	nt	i	i	i	10
SMILES	KCNQ1 pot	KCC2 mod	AI-2 QS mod	hERG rescue	SUMO Mot1 rescue	KCNQ1 block
CCOc1ccccc1C(=O)N1c2ccccc2Sc2ccccc21	i	i	i	i	i	8
NC(=S)N/N=C1/CCSc2ccc3ccccc3c21	i	4.35	i	i	i	i
CCN(CC)CCNC(=O)c1ccc(NC(=O)c2cn(-c3ccccc3)nc2-c2cccs2)cc1	i	i	i	i	i	7
O=C(Nc1ccccc1Cl)C1C(c2ccccc2)C1(Cl)Cl (stereo not drawn)	i	nt	i	i	i	6
COc1ccc(-c2[nH]c3ccccc3c2SCCNC(=O)c2cc3ccccc3oc2=O)cc1	i	i	i	i	i	8
O=C(NCc1cccc(Cl)c1)NC(=O)c1csc([N+](=O)[O-])c1	i	i	i	i	i	i
Cc1ccc(C(=O)Nc2cccc(O)c2)cc1S(=O)(=O)N1CCCCCC1	i	nt	i	i	i	i
Cc1c(C(=O)NCCSCc2ccc(Cl)cc2Cl)cccc1[N+](=O)[O-]	i	i	i	10.0	i	i
Cc1cccc(C(=O)NC2CCN(CC(=O)NCc3ccccc3F)CC2)c1	i	nt	i	i	i	i
O=C(Nc1cccc(Cl)c1)N1CCN2C(=O)c3ccccc3C12c1ccccc1 (stereo not drawn)	i	i	i	i	i	11
CN(Cc1nccn1C)C(=O)c1cc(COc2cccc(C(F)(F)F)c2)on1	i	nt	i	i	i	i
Cc1ccc(C(=O)NC(=S)NCc2cccnc2)cc1C	i	i	i	i	i	i
C[C@H]1O[C@@H](O[C@H]2CC[C@@]3(C)C(CC[C@]4(C)C3C=C[C@]35OC[C@@]6(CCC(C)(C)C[C@H]63)[C@@H](O)C[C@]54C)[C@]2(C)CO)[C@H](O)[C@@H](O[C@@H]2O[C@H](CO)[C@@H](O)[C@H](O)[C@H]2O)[C@H]1O (stereo partly drawn)	nt	nt	nt	nt	i	nt
CSc1ccc(CN2CCC(Oc3ccc(C(=O)N4CCCC4)cc3)CC2)cc1	i	nt	i	i	277	i
CC(Oc1ccc(Br)cc1Br)C(=O)Nc1cccnc1Cl (stereo not drawn)	i	nt	i	i	i	i
S=C(Nc1ccc(Br)cc1)N1CCn2cccc2C1c1cccnc1 (stereo not drawn)	22	i	i	i	nt	i
O=C(CCN1CCN(Cc2ccccc2)CC1)NNC(=O)Nc1cccc([N+](=O)[O-])c1	i	nt	i	i	i	i
CCOc1cc(/C=C2\C(=O)ON=C2c2ccccc2)cc(Br)c1O	i	nt	i	i	i	6
COc1cccc(/C=N/Nc2ncnc(Cl)c2N)c1O	i	i	-82	i	i	i
O=C(NCc1nc2ccccc2[nH]1)C1=C[C@H](C2CCCCC2)C[C@H](OCc2ccc(CO)cc2)O1	i	i	i	i	i	i
Cc1ccc(C2c3c(-c4ccccc4O)n[nH]c3C(=O)N2Cc2ccncc2)cc1 (stereo not drawn)	i	nt	i	12	i	i
CCCCN(C(=O)COC(=O)COc1c(C)cc(C)cc1C)c1c(N)n(CCC)c(=O)[nH]c1=O	i	nt	i	i	287	i
S=C(Nc1ccc(Cl)cc1Cl)Nc1ccccc1Oc1ccccc1	i	25	i	i	i	i
